Screens deposited in PubChem BioAssay by several laboratories.
STEP inh – STEP (human) phosphatase inhibition | recombinant STEP, OMFP fluorogenic substrate, fluorescence | hit rate 0.25% among 360,000 | inhibition, % at 20 µM | P54829;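 active means inhibition at 20 µM, scaled per plate between control wells, above about 37%, limit read from the data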
Target sequence (P54829 whole entry, looked up): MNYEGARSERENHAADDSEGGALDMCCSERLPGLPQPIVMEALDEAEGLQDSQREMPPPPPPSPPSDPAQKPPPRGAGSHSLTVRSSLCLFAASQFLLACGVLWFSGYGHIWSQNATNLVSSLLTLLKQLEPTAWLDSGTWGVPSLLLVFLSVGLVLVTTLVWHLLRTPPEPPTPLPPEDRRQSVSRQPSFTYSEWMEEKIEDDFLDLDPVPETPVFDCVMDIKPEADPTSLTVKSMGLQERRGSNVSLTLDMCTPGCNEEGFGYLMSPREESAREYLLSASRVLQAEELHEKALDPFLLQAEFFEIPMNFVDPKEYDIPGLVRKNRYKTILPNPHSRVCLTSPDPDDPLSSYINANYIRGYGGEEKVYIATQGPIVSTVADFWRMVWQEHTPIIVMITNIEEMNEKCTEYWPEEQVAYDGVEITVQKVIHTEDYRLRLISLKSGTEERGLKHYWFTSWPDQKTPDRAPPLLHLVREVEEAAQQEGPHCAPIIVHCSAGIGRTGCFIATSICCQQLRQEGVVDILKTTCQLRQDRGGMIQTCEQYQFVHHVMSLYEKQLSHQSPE
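medium = Bis-Tris buffer pH 6.0, 2.5 mM DTT, 0.005% Tween 20 | test system = STEP (striatal-enriched tyrosine phosphatase) enzyme, cell-free | measure = normalized % inhibition | compound dosing = 20 µM, 1% DMSO | also added = 25 µM OMFP | schedule = reaction 20 min, ambient temperature | measured by = fluorescence read at 480 nm ex / 540 nm em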
DNMT1 block – blocks human DNA methyltransferase DNMT1 | DNMT1 molecular beacon, Hinp1I cleavage, fluorescence | inhibition (reported as % activation of signal), % at 10 µM | P26358 | hit rate 0.83% among 360,000 | AID 588458; in the data active means inhibition above about 50%
LMPTP inh – blocks human LMPTP phosphatase; inhibition, % at 20 µM; AID 651560; recombinant LMPTP-A, OMFP fluorogenic substrate, fluorescence intensity; P24666; hit rate 0.22% among 360,000;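 active means compounds that cut the enzyme signal by at least half of the control window in the single-dose screen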
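Test system: LMPTP-A, protein tyrosine phosphatase of low molecular weight; Input: 0.625 nM enzyme; Incubation: 50 min dark incubation at room temperature; Signal: endpoint fluorescence intensity from OMFP dephosphorylation; Read-out basis: % inhibition versus control wells.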
GRK2 aptamer HTS – blocks RNA aptamer binding to human GRK2; bead flow cytometry, FAM-aptamer displacement from GRK2; hit rate 0.59% among 330,000; P25098; inhibition of aptamer binding, % at 10 µM; AID 488847;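 active means inhibition of aptamer binding above 40%, roughly 3 SD of noise, on plates passing a quality check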;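 further: median bead fluorescence of bound FAM aptamer so fluorescent compounds give negative values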
SUMO1-SIM PPI – SUMO1-SIM interaction modulation. P63165. SUMO1 binding to a labelled peptide, TR-FRET, 1 h. inhibition, % at 20 µM. hit rate 0.33% among 360,000. AID 602429; in the data active means inhibition above about 37%
Target sequence (P63165 whole entry, looked up): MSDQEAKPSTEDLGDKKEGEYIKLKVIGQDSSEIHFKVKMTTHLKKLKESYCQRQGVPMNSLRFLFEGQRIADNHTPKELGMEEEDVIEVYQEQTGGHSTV
Scp-1 inhibitor – blocks human Scp-1 phosphatase activity; Q9GZU7; Recombinant Scp1, phosphopeptide, malachite green phosphate absorbance; inhibition, % at 20 µM; hit rate 0.88% among 340,000;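 active means inhibition above about 50% at 20 µM, limit read from the data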
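Test system: SCP-1 phosphatase catalytic domain, residues 76-261; measured by: colorimetric phosphate reagent with accelerator and stabiliser, absorbance at 630 nm; timing: enzyme reaction 45 min at room temperature, colour 5 min, stabilisation 30 min; also added: Phosphorylated 17-residue peptide substrate; compound dosing: one concentration, 20 µM, with 1.0% DMSO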
GRK2 inh confirm – confirmation of human GRK2 inhibitors displacing RNA aptamer; shares compounds with GRK2 aptamer HTS; bead-bound GRK2, FAM-aptamer displacement, flow cytometry; aptamer displacement, % at 10 µM; hit rate 4% among 2,000;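 active means aptamer displacement above 40%, near three times the noise of non-fluorescent compounds, on plates passing quality checks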;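 further: negative values mostly reflect intrinsic compound fluorescence rather than true enhancement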
FAM quench CP1 – counter-screen for GRK2 aptamer inhibitors: fluorescent aptamer quenchers; shares compounds with GRK2 aptamer HTS; Carboxyfluorescein RNA aptamer on beads, flow cytometry quenching; active compounds read low; fluorescence response (% of DMSO), % at 10 µM; 2,000 tested, under 10 active;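 active means compounds that quench the bead-bound fluorescent RNA probe, cutting fluorescence to under half of the solvent control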;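 further: counterscreen run without GRK2 so only probe quenching by compound is measured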
Each line names hits and unclear results; the compound was inactive in the other large screens (follow-up assays come after a bar, where shown). The list is not random: actives were taken first. Their share in the collection is about 2.1%.

CCCCOCCCNC(=O)C[C@@H]1C[C@@]2(C(=O)OCC)CCC=C2N(Cc2cccc3ccccc23)C1=O	none (no result: STEP inh, DNMT1 block, GRK2 aptamer HTS, Scp-1 inhibitor)
CC1CCN(CCOCCOc2ccccc2Br)CC1	GRK2 aptamer HTS 95.0 | GRK2 inh confirm inactive | FAM quench CP1 inactive
CCC(C)NC(=O)CNC(=O)c1nn(-c2ccc(OC)cc2OC)c(=O)c2ccccc12 (centres undefined)	none | GRK2 inh confirm inactive | FAM quench CP1 inactive
O=C(Oc1ccccc1C(=O)N1CCOCC1)c1ccc(Br)cc1	none
O=C(Nc1ccc(Nc2ccccc2)cc1)c1ccccc1	GRK2 aptamer HTS 100.0 (no result: STEP inh, DNMT1 block, LMPTP inh, SUMO1-SIM PPI) | GRK2 inh confirm inactive | FAM quench CP1 inactive
CS(=O)(=O)/C(C#N)=C/c1cccn1S(=O)(=O)c1cccc2ccccc12	none (no result: GRK2 aptamer HTS, Scp-1 inhibitor)
COc1ccccc1CNC(=O)c1cccc(S(=O)(=O)N2CCN(c3ccc(F)cc3)CC2)c1	none | GRK2 inh confirm inactive | FAM quench CP1 inactive
Cc1ccc(S(=O)(=O)NC(=O)C2(C)CCN2C(=O)c2ccccc2CCc2ccccc2)nc1 (centres undefined)	none (no result: GRK2 aptamer HTS, Scp-1 inhibitor)
Cc1cccc(-n2ccc(=O)c(C(=O)Nc3ccc(S(=O)(=O)Nc4nccc(C)n4)cc3)n2)c1	GRK2 aptamer HTS 94 | GRK2 inh confirm inactive | FAM quench CP1 inactive
CC(=O)N(CCc1ccccc1C)Cc1cc2ccc(C)cc2[nH]c1=O	GRK2 aptamer HTS 61 | GRK2 inh confirm inactive | FAM quench CP1 inactive
Cc1nc([N+](=O)[O-])cn1CC(=O)Nc1ccc(F)c(Cl)c1	GRK2 aptamer HTS 51.0 | GRK2 inh confirm inactive | FAM quench CP1 inactive
Cc1ccc(-c2onc3ccc(C4(C)OCCO4)cc23)cc1	none
O=C(Nc1cccc(Cl)c1)c1cnc[nH]1	GRK2 aptamer HTS 58 | GRK2 inh confirm inactive | FAM quench CP1 inactive
CC(c1nc2ccccc2[nH]1)n1c(=O)c(-c2ccco2)nc2ccccc21 (centres undefined)	none (no result: STEP inh, DNMT1 block, GRK2 aptamer HTS, Scp-1 inhibitor)
Cc1ccc(S(=O)(=O)N2CCN(C(=O)c3cc4c(s3)CCCC4)CC2)c(C)c1	GRK2 aptamer HTS 49.0 | GRK2 inh confirm inactive | FAM quench CP1 inactive
Cc1ccc(-c2nn(C)c(=O)c3ccccc23)cc1S(=O)(=O)NCCN1CCOCC1	none
O=C(C1CCCC1)N1CCN(S(=O)(=O)c2cccc(Cl)c2Cl)CC1	GRK2 aptamer HTS 68 | GRK2 inh confirm inactive | FAM quench CP1 inactive
COCCCNC(=O)CNC(=O)c1nn(-c2ccc(OC)cc2OC)c(=O)c2ccccc12	none | GRK2 inh confirm inactive | FAM quench CP1 inactive
Cc1ccc(-n2ncc(C(=O)O)c2C2CCN(C(=O)OC(C)(C)C)CC2)cc1	GRK2 aptamer HTS 43 | GRK2 inh confirm inactive | FAM quench CP1 inactive
COc1ccc(N2CCN(C(c3cccs3)C(C)NC(=O)C(=O)N3CCCCC3)CC2)cc1 (centres undefined)	none
CC1(C)Cc2c(sc3ncnc(NNC(=S)NCc4ccccc4)c23)CO1	GRK2 aptamer HTS 91 | GRK2 inh confirm inactive | FAM quench CP1 inactive
COc1ccc(NC(=O)c2cc(C3CCCCN3C(=O)c3cc(OC)c(C)c(OC)c3)on2)c(C)c1 (centres undefined)	none (no result: GRK2 aptamer HTS, Scp-1 inhibitor)
COc1ccc(Cl)cc1C(=O)Nc1cccc(-c2ccc3nncn3n2)c1	STEP inh 61.3, GRK2 aptamer HTS 60.0, SUMO1-SIM PPI 46.9 | GRK2 inh confirm inactive | FAM quench CP1 inactive
CCc1ccc(S(=O)(=O)/N=C2\C=C(NS(=O)(=O)c3ccccc3)C(=O)c3ccccc32)cc1	none (no result: GRK2 aptamer HTS)
CC(C)Cn1c(N)c(C(=O)CSc2ccccc2)c(=O)n(C)c1=O	GRK2 aptamer HTS 47.0 | GRK2 inh confirm inactive | FAM quench CP1 inactive
COc1ccc(-c2noc(CCC(=O)Nc3cccc(C(=O)NC4CC4)c3)n2)cc1OC	none (no result: GRK2 aptamer HTS, Scp-1 inhibitor)
CCC1SC2=NC(C)=C(C(=O)OCC(C)C)C(/C=C/c3ccccc3OC)N2C1=O (centres undefined)	none
Cc1ccc2sc(C)[n+](CCO)c2c1	GRK2 aptamer HTS 100 | GRK2 inh confirm inactive | FAM quench CP1 inactive
O=C1c2ccccc2C(c2nnnn2-c2ccc3c(c2)OCCO3)N1CCCN1CCOCC1 (centres undefined)	none (no result: STEP inh, DNMT1 block, GRK2 aptamer HTS, Scp-1 inhibitor)
COc1ccc(Cl)cc1-c1cc(C(=O)NCc2ccc(C(F)(F)F)cc2)[nH]n1	none (no result: GRK2 aptamer HTS, Scp-1 inhibitor)
O=C(CCCc1ccccc1)Nc1nncs1	none
OC(COc1ccc(C2C=CCC2)cc1)CN1CCCCC1 (centres undefined)	GRK2 aptamer HTS 62 | GRK2 inh confirm inactive | FAM quench CP1 inactive
CCc1ccc(/C([O-])=C(/C(=S)NCCN2CCOCC2)[n+]2ccccc2)cc1	GRK2 aptamer HTS 72 | GRK2 inh confirm inactive | FAM quench CP1 inactive
O=C(COC(=O)CSc1ccc(F)cc1)NCc1ccco1	none
COC(=O)c1ccc2nc(-c3ccc(C#N)cc3)c(Cc3cccc(Cl)c3)n2c1	none (no result: STEP inh, DNMT1 block, GRK2 aptamer HTS, Scp-1 inhibitor)
COCCNC(=O)C(c1ccc(C)o1)N(Cc1ccc(OC)cc1)C(=O)Cn1nnc2ccccc21 (centres undefined)	GRK2 aptamer HTS 44 | GRK2 inh confirm inactive | FAM quench CP1 inactive
CCOC(=O)N1CCN(C(=O)CSc2nc3ccccc3c(=O)n2-c2ccccc2)CC1	none
CCOC(=O)N1CCN(C(=O)CCC(=O)N2CCOc3ccc(C)cc32)CC1	GRK2 aptamer HTS 93 | GRK2 inh confirm inactive | FAM quench CP1 inactive
CCc1nc2c(OCc3ccc(Cl)cc3)cccn2c1N(C)C(=O)c1ccncc1	none (no result: GRK2 aptamer HTS, Scp-1 inhibitor)
Cc1ccc(CNC(=O)CN2CCN(c3ccc(F)cc3)CC2)cc1	GRK2 aptamer HTS 43 | GRK2 inh confirm inactive | FAM quench CP1 inactive
O=Cc1ccc(OCC(=O)Nc2ccccc2-c2ccccc2)cc1	GRK2 aptamer HTS 61 | GRK2 inh confirm inactive | FAM quench CP1 inactive
CC(NC(=O)C1CCCN(S(=O)(=O)N2CCOCC2)C1)c1ccccc1 (centres undefined)	none | GRK2 inh confirm inactive | FAM quench CP1 inactive
COc1ccc(C2c3[nH]c4ccccc4c3CCN2C(=O)c2ccccc2C(C)=O)c(F)c1 (centres undefined)	none
O=C(Nc1ccc(NC(=O)c2ccc(Cl)cc2Cl)cc1)c1ccc2c(c1)OCO2	none
COC(=O)C(C#N)(CCC(=O)c1ccccc1)CCC(=O)c1ccccc1	none (no result: GRK2 aptamer HTS, Scp-1 inhibitor)
O=c1[nH]nc(Cc2ccc([N+](=O)[O-])cc2)c2ccccc12	GRK2 aptamer HTS 86 | GRK2 inh confirm inactive | FAM quench CP1 inactive
Cc1cc(-c2ccc(Cl)cc2)n2nc(C)cc2n1	GRK2 aptamer HTS 45 | GRK2 inh confirm inactive | FAM quench CP1 inactive
